The results in this text go back to ChEMBL document CHEMBL3102834, “Discovery of 5-substituted pyrrolo[2,3-d]pyrimidine antifolates as dual-acting inhibitors of glycinamide ribonucleotide formyltransferase and 5-aminoimidazole-4-carboxamide ribonucleotide formyltransferase in de novo purine nucleotide biosynthesis: implications of inhibiting …” (J Med Chem, 2013).

Test [1] can be described thus: Cytotoxicity against chinese hamster PC43-10 cells expressing human RFC after 96 hrs by CellTitre-Blue fluorescence assay. The conditions noted are these: Cricetulus griseus, PC43-10, 96 h. It is filed as functional, cell-based. The method in brief: (§1)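 CHO sublines were grown in FF-RPMI/DFBS; transfectants were maintained with G418. Cells were exposed to antifolate (0–1 μM) for 96 h at 37 °C with 2 nM LCV (RT16) or 25 nM LCV (R2/PCFT4). PC43-10 cells were grown in standard RPMI1640/DFBS instead. FRα specificity was tested by adding 200 nM folic acid. Viable cells were read by CellTiter-Blue fluorescence (ex 560/em 590), and IC50 was taken from dose–response curves; means of 3–10 experiments.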

Test [2] in a line: Cytotoxicity against chinese hamster R2(VC) cells after 96 hrs by CellTitre-Blue fluorescence assay. It is filed as functional, cell-based. The conditions noted are these: Cricetulus griseus. The method in brief:
as §1

Test [3] relates to R2. The test can be described thus: Cytotoxicity against chinese hamster R2 cells after 96 hrs by CellTitre-Blue fluorescence assay. The conditions noted are these: Cricetulus griseus, R2, 96 h.
The subject of test [4] is KB. Kind of test: Cytotoxicity against human KB cells at 10 mM after 96 hrs by CellTitre-Blue fluorescence assay. The test is classed as functional. The conditions noted are these: read-out: GI. An outline of the steps:
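KB cells were exposed for 96 h at 37 °C to metformin (0–10 mM) or AICA (0–2 mM) in FF-RPMI/DFBS with 2 nM LCV. Growth was read by CellTiter-Blue fluorescence relative to drug-free cells.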

Test [5] has as its target Bifunctional purine biosynthesis protein ATIC (Homo sapiens) (UniProt P31939). The test can be described thus: Inhibition of AICARFTase in human KB cells assessed as phosphorylated AMPK at 10 mM after 48 hrs by Western blot analysis. The test is classed as cell-based. An outline of the steps: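 KB cells were treated for 48 h with 10 μM thymidine, or with AMPK activators (metformin 10 mM, AICA 1 mM, AICAR 1 mM) against a water/DMSO vehicle. Cells were sonicated in 10 mM Tris-HCl pH 7.0 with protease/phosphatase inhibitors. 90 μg protein was run on 4–20% SDS gels and blotted for phospho-AMPK, total AMPK and β-actin, with infrared detection.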
(In western blotting, separated proteins are transferred to a membrane and probed.)

A short description of test [6]: Cytotoxicity against chinese hamster RT16 cells expressing human FRalpha after 96 hrs by CellTitre-Blue fluorescence assay in presence of folic acid. The conditions noted are these: Cricetulus griseus, RT16, 96 h. It is filed as functional, cell-based. The method in brief: as §1
The test system of test [7] is R2. The test can be described thus: Cytotoxicity against chinese hamster R2 cells expressing human PCFT4 after 96 hrs by CellTitre-Blue fluorescence assay. The test is classed as functional, cell-based, Cricetulus griseus. The conditions noted are these: R2, 96 h.
Test [8] deals with KB. Kind of test: Cytotoxicity against human KB cells expressing human RFC/FRalpha/PCFT after 96 hrs by CellTitre-Blue fluorescence assay in presence of thymidine. It is filed as functional, cell-based. The method in brief: (§2)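 KB cells were grown in FF-RPMI with DFBS and 2 nM LCV, exposed to antifolate (0–1 μM) for 96 h at 37 °C, and read by CellTiter-Blue fluorescence. IC50 was taken from dose–response curves relative to untreated cells. Protection arms added adenosine 60 μM, thymidine 10 μM, AICA 320 μM, or folic acid 200 nM. Means of 3–10 experiments.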

The test system of test [9] is KB. Kind of test: Cytotoxicity against human KB cells expressing human RFC/FRalpha/PCFT after 96 hrs by CellTitre-Blue fluorescence assay in presence of adenosine. The test is classed as functional, cell-based. An outline of the steps:
as §2

The test system of test [10] is KB. The test can be described thus: Cytotoxicity against human KB cells expressing human RFC/FRalpha/PCFT after 96 hrs by CellTitre-Blue fluorescence assay in presence of AICA. The test is classed as functional, cell-based. An outline of the steps:
as §2

The target in test [11] is T1, Reduced folate transporter (Homo sapiens) (UniProt P41440).
T1 sequence (whole entry): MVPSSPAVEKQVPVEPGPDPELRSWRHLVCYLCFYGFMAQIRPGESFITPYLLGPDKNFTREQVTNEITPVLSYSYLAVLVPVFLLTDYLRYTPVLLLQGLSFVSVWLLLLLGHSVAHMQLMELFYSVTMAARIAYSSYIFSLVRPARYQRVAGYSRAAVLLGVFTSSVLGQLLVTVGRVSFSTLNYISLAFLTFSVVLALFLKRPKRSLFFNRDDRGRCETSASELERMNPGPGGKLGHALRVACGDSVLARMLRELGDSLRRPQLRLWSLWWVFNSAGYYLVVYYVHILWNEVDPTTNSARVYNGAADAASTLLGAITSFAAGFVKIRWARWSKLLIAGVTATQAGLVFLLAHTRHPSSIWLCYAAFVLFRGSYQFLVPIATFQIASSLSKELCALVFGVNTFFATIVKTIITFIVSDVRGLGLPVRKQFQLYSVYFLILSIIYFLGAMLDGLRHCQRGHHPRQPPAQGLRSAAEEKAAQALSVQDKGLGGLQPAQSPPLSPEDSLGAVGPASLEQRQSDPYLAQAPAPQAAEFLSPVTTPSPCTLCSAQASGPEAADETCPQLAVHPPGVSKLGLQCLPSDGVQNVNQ
Kind of test: Inhibition of human RFC expressed in chinese hamster PC43-10 cells assessed as reduction of [3H]MTX uptake at 10 uM after 48 hrs by scintillation counting analysis relative to control. It is filed as cell-based. The method in brief:
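PC43-10 CHO cells expressing human RFC (~1.5 × 10^6) were seeded 48 h before assay. Uptake of 0.5 μM [3H]MTX was run in Hank's balanced salts for 2 min at 37 °C, with or without 10 μM unlabelled inhibitor, and stopped with ice-cold PBS. Cells were dissolved in 0.5 N NaOH, counted by scintillation and normalised to Folin-phenol protein (pmol/mg). RFC-null R2 cells gave baseline. Three experiments.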

The test system of test [12] is KB. Kind of test: Cell cycle arrest in human KB cells assessed as accumulation at sub-G1 phase at 1 uM after 96 hrs by propidium iodide staining-based flow cytometry (reference value: 3.5%). The test is classed as functional. In general terms: A flow cytometer gives signals particle by particle.
The subject of test [13] is KB. The test can be described thus: Induction of apoptosis in human KB cells assessed as viable cells at 1 uM after 96 hrs by Annexin V-FITC/7-AAD staining-based flow cytometry (RVB = 89.6%). It is filed as functional. The conditions noted are these: read-out: Activity.
In test [14] the test system is KB. The test can be described thus: Induction of apoptosis in human KB cells assessed as necrotic cells at 1 uM after 96 hrs by Annexin V-FITC/7-AAD staining-based flow cytometry (RVB = 7.80%). The test is classed as functional.
Test [15] can be described thus: (§3) Inhibition of GARFTase in human KB cells assessed as incorporation of [14C]-glycine into [14C]-formyl GAR incubated 30 mins prior to [14C]-glycine addition measured after 16 hrs by radiometric assay in presence of azaserin. It is filed as cell-based. An outline of the steps: (§4)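 KB cells were preincubated 1 h in folate- and glutamine-free medium with 2 nM LCV and a range of drug concentrations. Azaserine (4 μM final) was added for 30 min, then 2 mM glutamine and [14C(U)]glycine (0.1 mCi/L) for 16 h at 37 °C. TCA extracts were ether-washed and run on AG1×8 anion exchange. [14C]formyl GAR was measured per mg protein, and IC50 was set against DMSO controls; three experiments.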

Test [16] has as its system KB. The description is as §3. The test is classed as cell-based. The method in brief: as §4
The target of test [17] is Folate receptor alpha (Homo sapiens) (UniProt P15328). The test can be described thus: Displacement of [3H]folic acid from human FRalpha expressed in chinese hamster RT16 cells after 15 mins by scintillation counting analysis. It is filed as cell-based. The method in brief: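 FRα-expressing RT16 CHO cells (~1.5 × 10^6) were grown as monolayers. Bound folates were stripped with ice-cold acetate buffer (pH 3.5), then neutralised with HEPES-buffered saline (pH 7.4). Cells were then competed with [3H]folic acid against graded unlabelled ligand. Bound label read by scintillation, normalised to Folin-phenol protein (pmol/mg). Relative affinity = inverse molar ratio for 50% displacement, folic acid set at 1. Three experiments.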
Background: Displacement assays read how much labelled ligand stays bound in the presence of the test substance.

Test [18] concerns KB. Kind of test: Cell cycle arrest in human KB cells assessed as accumulation at S phase at 1 uM after 96 hrs by propidium iodide staining-based flow cytometry (reference value: 15.9%). The test is classed as functional.
For test [19], the system named is KB. Kind of test: Cell cycle arrest in human KB cells assessed as accumulation at G1/G0 phase at 1 uM after 96 hrs by propidium iodide staining-based flow cytometry (reference value: 67.4%). It is filed as functional.
For test [20], the system named is KB. The test can be described thus: Cell cycle arrest in human KB cells assessed as accumulation at G2/M phase at 1 uM after 96 hrs by propidium iodide staining-based flow cytometry (reference value: 13.2%). The test is classed as functional.
For test [21], the system named is KB. The test can be described thus: Induction of apoptosis in human KB cells assessed as late apoptotic cells at 1 uM after 96 hrs by Annexin V-FITC/7-AAD staining-based flow cytometry (reference value: 2.09%). The test is classed as functional.
Test [22] has as its system KB. The test can be described thus: Induction of apoptosis in human KB cells assessed as early apoptotic cells at 1 uM after 96 hrs by Annexin V-FITC/7-AAD staining-based flow cytometry (reference value: 0.485%). It is filed as functional.

The source made the active and inactive calls. No cut-off for these calls is given here. Bounds are passed on as bounds.

Sequence of Folate receptor alpha (Homo sapiens) (P15328 25-234 limits assumed): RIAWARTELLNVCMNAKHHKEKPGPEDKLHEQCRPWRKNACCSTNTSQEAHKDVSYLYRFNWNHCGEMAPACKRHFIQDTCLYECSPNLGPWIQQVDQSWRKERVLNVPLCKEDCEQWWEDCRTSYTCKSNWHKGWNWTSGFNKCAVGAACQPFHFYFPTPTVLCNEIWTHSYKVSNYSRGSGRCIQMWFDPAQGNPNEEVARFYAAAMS
Sequence of Bifunctional purine biosynthesis protein ATIC (Homo sapiens) (P31939 whole entry, looked up): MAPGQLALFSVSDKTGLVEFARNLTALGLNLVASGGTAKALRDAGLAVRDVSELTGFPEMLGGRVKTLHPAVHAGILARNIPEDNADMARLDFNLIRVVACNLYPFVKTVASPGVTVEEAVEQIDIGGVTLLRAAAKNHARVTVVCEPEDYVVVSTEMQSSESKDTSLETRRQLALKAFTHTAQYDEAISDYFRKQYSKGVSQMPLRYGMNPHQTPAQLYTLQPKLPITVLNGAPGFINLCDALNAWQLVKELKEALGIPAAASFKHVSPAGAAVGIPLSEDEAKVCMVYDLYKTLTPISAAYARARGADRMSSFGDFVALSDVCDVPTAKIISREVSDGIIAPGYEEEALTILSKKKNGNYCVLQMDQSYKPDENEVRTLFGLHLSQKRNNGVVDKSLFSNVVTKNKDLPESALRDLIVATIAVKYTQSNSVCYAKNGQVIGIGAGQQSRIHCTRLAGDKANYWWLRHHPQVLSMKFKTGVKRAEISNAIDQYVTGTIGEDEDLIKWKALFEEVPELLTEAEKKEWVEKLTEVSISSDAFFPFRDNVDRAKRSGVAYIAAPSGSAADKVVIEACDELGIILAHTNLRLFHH

A word on the IC50: it is the concentration that gives 50% inhibition. Turning to `Nc1nc2[nH]c(CCCc3ccc(C(=O)N[C@@H](CCC(=O)O)C(=O)O)cc3)cc2c(=O)[nH]1`, the IC50 was 649 nM in test [1], more than 1000 nM in test [2] and more than 1000 nM in test [3].

By inhibition is commonly meant the drop in the measured response relative to a control, in per cent. For `CN(C)C(=N)NC(=N)N` [METFORMIN], the inhibition of growth at 10000 µM in [4] amounted to 32%. Moreover, in [5], the inhibition entry was “inactive”.

For the compound `Nc1nc2[nH]cc(Cc3ccc(C(=O)N[C@@H](CCC(=O)O)C(=O)O)cc3)c2c(=O)[nH]1`, the IC50 in test [6], in test [7], in [2] and in test [3] was more than 1000 nM in each case.

As to `Nc1nc2c(c(=O)[nH]1)C[C@@H](CCc1ccc(C(=O)N[C@@H](CCC(=O)O)C(=O)O)cc1)CN2` [LOMETREXOL], the IC50 in test [2] is more than 1000 nM.

Take `Nc1nc2[nH]cc(CCCc3ccc(C(=O)N[C@@H](CCC(=O)O)C(=O)O)cc3)c2c(=O)[nH]1`: the IC50 in [6], in test [2] and in [3] was more than 1000 nM throughout. In addition, the outcome in [8] and in test [10] was Active. The outcome in test [9] was inactive.

For `Nc1nc2[nH]c(CCCCc3ccc(C(=O)N[C@@H](CCC(=O)O)C(=O)O)cc3)cc2c(=O)[nH]1`, the inhibition is less than 25% in test [11] and “Dose-dependent effect” in test [16]. For the same compound, the Activity was determined as 45.1% in test [12]; 0.748% in test [14]; 31.4% in test [18]; 22.3% in test [19]; 1.2% in [20]; 28.8% in test [21]. The Activity in [22] was 35.5%. Also, the viability at 1 µM in test [13] turned out to be 35%. For the same compound, the IC50 in test [15] was 5.71 nM; in test [2], more than 1000 nM. Besides, the outcome in test [17] was Active.

`Cc1nc(=O)c2cc(CN(C)c3ccc(C(=O)N[C@@H](CCC(=O)O)C(=O)O)s3)ccc2[nH]1` [RALTITREXED]: the IC50 in [2] was more than 1000 nM.
